Experimental data taken from ChEMBL document CHEMBL4373643, “Synthesis and biological evaluation of structurally diverse α-conformationally restricted chalcones and related analogues” (Medchemcomm, 2019).

Columns and labels:
[1] = target: Tubulin; experiment: Inhibition of tubulin polymerization (unknown origin) incubated for 10 mins by spectrophotometry; assay type: protein-complex assay, Homo sapiens
[2] = system: SK-OV-3; experiment: Cytotoxicity against human SKOV3 cells assessed as reduction in cell viability incubated for 48 hrs by SRB assay; assay type: functional; conditions: SK-OV-3, 48 h
In short: (§1)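 Cells from ATCC, plated at 7000–8000 cells/well in DMEM with 5% FBS and 1% gentamicin and left 24 h at 37 °C, 5% CO2. Compounds from a 10 mg mL–1 DMSO stock were serially diluted and added for 48 h. Cells were fixed with TCA (10% final), stained with SRB, and the dye solubilized in 10 mM Tris. A540 was normalized to A630, and GI50 was taken as 50% reduction in net protein increase.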

[3] = system: NCI-H460; experiment: Cytotoxicity against human NCI-H460 cells assessed as reduction in cell viability incubated for 48 hrs by SRB assay; assay type: functional; conditions: NCI-H460, 48 h; in short: as §1
[4] = system: DU-145; experiment: Cytotoxicity against human DU145 cells assessed as reduction in cell viability incubated for 48 hrs by SRB assay; assay type: functional; conditions: DU-145, 48 h; in short: as §1
[5] = system: HUVEC; experiment: Cytotoxicity against HUVEC assessed as reduction in cell viability incubated for 48 hrs by SRB assay; assay type: cell-based; conditions: human
In short: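 HUVECs were grown in M200 with VEGF kit supplements in collagen I coated flasks, then plated at 9000 cells/well and given 48 h to attach. Compounds were added as 10-fold serial dilutions in M200 with LSGS kit, 1% gentamicin and 1% amphotericin B. Growth was read by SRB assay, and GI50 was taken as the concentration inhibiting growth by 50%.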

[6] = Selectivity index, ratio of GI50 for HUVEC to GI50 for human DU145 cells; assay type: toxicity; conditions: HUVEC versus DU145 cells, read-out: RatioGI50
[7] = Selectivity index, ratio of GI50 for HUVEC to GI50 for human NCI-H460 cells; assay type: toxicity; conditions: HUVEC versus NCI-H460 cells, read-out: RatioGI50
[8] = target: Tubulin (Homo sapiens) (UniProt P68371+Q9H4B7+P0DPH7+P68366+Q13509+Q71U36+P04350+Q3ZCM7+P07437+P68363+Q9BQE3+Q6PEY2+Q13885+Q9BVA1+Q9BUF5); experiment: Inhibition of [3H]colchicine binding to tubulin (unknown origin) at 5 uM incubated for 10 mins by scintillation counting method relative to control; assay type: protein-complex assay
[9] = Selectivity index, ratio of GI50 for HUVEC to GI50 for human SKOV3 cells; assay type: toxicity; conditions: HUVEC versus SKOV3 cells, read-out: RatioGI50

Row | SMILES | IC50 [1] | inhibition [8] | GI50 [2] | GI50 [3] | GI50 [4] | Activity [5] | selectivity ratio [6] | selectivity ratio [7] | selectivity ratio [9]
1 | COc1ccc2c(c1)CC[C@H]1[C@H](c3cc(OC)c(OC)c(OC)c3)[C@@H]21 | > 20 µM | – | 54.5 µM | 38.8 µM | 41.1 µM | – | – | – | –
2 | COc1cc(Cc2ccc3c(O)c(OC)ccc3c2O)cc(OC)c1OC | – | – | 21.9 µM | 24.4 µM | 23.4 µM | – | – | – | –
3 | COc1ccc(/C=C\c2cc(OC)c(OC)c(OC)c2)cc1O [COMBRETASTATIN A4] | – | – | 0.00506 µM | 0.005 µM | 0.00602 µM | – | – | – | –
4 | COc1ccc2c(c1Br)CCC(=C\c1cc(OC)c(OC)c(OC)c1)/C2=N\O | > 20 µM | – | 80.1 µM | 47 µM | 50.1 µM | – | – | – | –
5 | COc1ccc2c(c1Br)CC[C@H]1[C@H](c3cc(OC)c(OC)c(OC)c3)[C@@H]21 | > 20 µM | – | 108 µM | 59.2 µM | 61.5 µM | – | – | – | –
6 | COc1cc(Cc2ccc3c(N)c(OC)ccc3c2O)cc(OC)c1OC | – | – | 16.4 µM | 65.2 µM | 49.7 µM | – | – | – | –
7 | COc1ccc2c(c1)CCC/C(=C\c1cc(OC)c(OC)c(OC)c1)C2=O | > 20 µM | – | 12 µM | 6.57 µM | 9.71 µM | – | – | – | –
8 | COc1cc(Cc2ccc3c([N+](=O)[O-])c(OC)ccc3c2O)cc(OC)c1OC | – | – | 21 µM | 22.9 µM | 18.6 µM | – | – | – | –
9 | COc1cc(Cc2ccc3c(Br)c(OC)ccc3c2O)cc(OC)c1OC | – | – | 18.3 µM | 5.92 µM | 6.17 µM | – | – | – | –
10 | COc1ccc2c(c1O)CCC(=C\c1cc(OC)c(OC)c(OC)c1)/C2=N\O | > 20 µM | – | 38.2 µM | 22.8 µM | 23.9 µM | – | – | – | –
11 | COc1cccc2c1C(=O)c1c(O)c3c(c(O)c1C2=O)C[C@@](O)(C(=O)CO)C[C@@H]3O[C@H]1C[C@H](N)[C@H](O)[C@H](C)O1 [DOXORUBICIN] | – | – | 0.0875 µM | 0.0547 µM | 0.108 µM | – | – | – | –
12 | COc1ccc2c(O)c(Cc3cc(OC)c(OC)c(OC)c3)ccc2c1 | 17 µM | – | 7.5 µM | 13.4 µM | 8.84 µM | Toxic | – | – | –
13 | CC(=O)O[C@H]1C(=O)[C@@]2(C)[C@H]([C@H](OC(=O)c3ccccc3)[C@]3(O)C[C@H](OC(=O)[C@H](O)[C@@H](NC(=O)c4ccccc4)c4ccccc4)C(C)=C1C3(C)C)[C@]1(OC(C)=O)CO[C@@H]1C[C@@H]2O [PACLITAXEL] | – | – | 0.00136 µM | 0.00165 µM | 0.00152 µM | – | – | – | –
14 | COc1ccc2c(c1)CC/C(=C\c1cc(OC)c(OC)c(OC)c1)C2=O | > 20 µM | – | 40.3 µM | 22.4 µM | 22.6 µM | – | – | – | –

The next lines start with results.

Row | IC50 [1] | inhibition [8] | SMILES | GI50 [2] | GI50 [3] | GI50 [4] | Activity [5] | selectivity ratio [6] | selectivity ratio [7] | selectivity ratio [9]
15 | > 20 µM | – | COc1ccc2c(c1O)CC/C(=C\c1cc(OC)c(OC)c(OC)c1)C2=O | 6.29 µM | 6.44 µM | 5.49 µM | Toxic | – | – | –
16 | > 20 µM | – | COc1ccc2c(c1Br)CC/C(=C\c1cc(OC)c(OC)c(OC)c1)C2=O | 29.6 µM | 22.6 µM | 27.6 µM | – | – | – | –
17 | > 20 µM | 0.34% | COc1ccc2c(c1N)CCC/C(=C\c1cc(OC)c(OC)c(OC)c1)C2=O | 0.936 µM | 0.733 µM | 0.237 µM | Non-Toxic | 100 | 100 | 100
18 | > 20 µM | 14% | COc1ccc2c(c1O)CCC/C(=C\c1cc(OC)c(OC)c(OC)c1)C2=O | 0.941 µM | 0.635 µM | 0.456 µM | Non-Toxic | 10 | 10 | 10
19 | > 20 µM | – | COc1ccc2c(c1C#N)CC/C(=C\c1cc(OC)c(OC)c(OC)c1)C2=O | 33.3 µM | 44.4 µM | 57.2 µM | – | – | – | –
20 | > 20 µM | – | COc1ccc2c(c1Br)CCC/C(=C\c1cc(OC)c(OC)c(OC)c1)C2=O | 8.5 µM | 4.44 µM | 9.91 µM | – | – | – | –
21 | > 20 µM | – | COc1cc(/C=C2\CCCc3c(ccc(OC)c3[N+](=O)[O-])C2=O)cc(OC)c1OC | 16.1 µM | 5.96 µM | 5.94 µM | – | – | – | –
22 | > 20 µM | – | COc1cc(/C=C2\CCc3c(ccc(OC)c3[N+](=O)[O-])C2=O)cc(OC)c1OC | 23.5 µM | 36.3 µM | 37.6 µM | – | – | – | –
23 | > 20 µM | – | COc1ccc2c(c1N)CC/C(=C\c1cc(OC)c(OC)c(OC)c1)C2=O | > 135 µM | 46.4 µM | 32.4 µM | Toxic | – | – | –
